Laboratory results published in ChEMBL document CHEMBL1212813, “alpha-Amino-3-hydroxy-5-methyl-4-isoxazolepropionic acid (AMPA) antagonists: from bench to bedside” (J Med Chem, 2010).
Blank lines part the entries; values can stand above or below the compound they belong to.

Columns and labels:
[1] = Displacement of [3H]AMPA from AMPA receptor in rat cortical membrane; format: cell membranes
Glutamate NMDA receptor [2] = assay: Inhibition of NMDA receptor glutamate site from rat cortical membrane
[3] = Displacement of [3H]kainate from kainate receptor in rat cortical membrane; format: cell membranes
Glutamate NMDA receptor [4] = assay: Inhibition of NMDA receptor glycine site from rat cortical membrane
[5] = target: T1, Glutamate receptor ionotropic, kainate 2 (Homo sapiens, UniProt Q13002); settings: 10 uM
T1 sequence (Q13002 whole entry): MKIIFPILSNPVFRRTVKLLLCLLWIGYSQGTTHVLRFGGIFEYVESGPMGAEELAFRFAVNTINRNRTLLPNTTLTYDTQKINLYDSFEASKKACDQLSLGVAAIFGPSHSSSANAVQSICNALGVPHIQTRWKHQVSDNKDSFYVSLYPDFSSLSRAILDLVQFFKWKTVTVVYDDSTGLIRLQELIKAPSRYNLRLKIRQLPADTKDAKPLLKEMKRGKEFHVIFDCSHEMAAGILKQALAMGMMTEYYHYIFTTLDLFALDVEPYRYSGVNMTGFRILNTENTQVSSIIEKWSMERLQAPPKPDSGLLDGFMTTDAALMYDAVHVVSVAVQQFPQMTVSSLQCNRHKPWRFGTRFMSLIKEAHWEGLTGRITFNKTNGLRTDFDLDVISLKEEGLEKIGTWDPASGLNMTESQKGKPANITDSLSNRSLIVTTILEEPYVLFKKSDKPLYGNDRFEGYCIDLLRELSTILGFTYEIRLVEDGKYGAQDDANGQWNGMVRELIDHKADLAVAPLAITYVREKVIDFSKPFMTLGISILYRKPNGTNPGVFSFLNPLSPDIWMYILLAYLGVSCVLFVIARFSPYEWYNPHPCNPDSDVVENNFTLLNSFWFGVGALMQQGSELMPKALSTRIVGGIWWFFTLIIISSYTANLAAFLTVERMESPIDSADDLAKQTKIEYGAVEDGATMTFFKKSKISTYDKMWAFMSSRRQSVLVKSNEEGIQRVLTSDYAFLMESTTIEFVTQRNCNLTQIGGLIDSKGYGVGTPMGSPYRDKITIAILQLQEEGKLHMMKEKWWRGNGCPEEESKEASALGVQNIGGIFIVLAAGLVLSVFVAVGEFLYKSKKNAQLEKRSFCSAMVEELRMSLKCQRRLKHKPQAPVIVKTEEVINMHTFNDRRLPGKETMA

[6] = target: Glutamate receptor ionotropic, kainate 1 (Homo sapiens) (UniProt P39086); assay: Binding affinity to GluR5
Glutamate receptor ionotropic, kainate 1 (Homo sapiens), sequence (P39086 whole entry): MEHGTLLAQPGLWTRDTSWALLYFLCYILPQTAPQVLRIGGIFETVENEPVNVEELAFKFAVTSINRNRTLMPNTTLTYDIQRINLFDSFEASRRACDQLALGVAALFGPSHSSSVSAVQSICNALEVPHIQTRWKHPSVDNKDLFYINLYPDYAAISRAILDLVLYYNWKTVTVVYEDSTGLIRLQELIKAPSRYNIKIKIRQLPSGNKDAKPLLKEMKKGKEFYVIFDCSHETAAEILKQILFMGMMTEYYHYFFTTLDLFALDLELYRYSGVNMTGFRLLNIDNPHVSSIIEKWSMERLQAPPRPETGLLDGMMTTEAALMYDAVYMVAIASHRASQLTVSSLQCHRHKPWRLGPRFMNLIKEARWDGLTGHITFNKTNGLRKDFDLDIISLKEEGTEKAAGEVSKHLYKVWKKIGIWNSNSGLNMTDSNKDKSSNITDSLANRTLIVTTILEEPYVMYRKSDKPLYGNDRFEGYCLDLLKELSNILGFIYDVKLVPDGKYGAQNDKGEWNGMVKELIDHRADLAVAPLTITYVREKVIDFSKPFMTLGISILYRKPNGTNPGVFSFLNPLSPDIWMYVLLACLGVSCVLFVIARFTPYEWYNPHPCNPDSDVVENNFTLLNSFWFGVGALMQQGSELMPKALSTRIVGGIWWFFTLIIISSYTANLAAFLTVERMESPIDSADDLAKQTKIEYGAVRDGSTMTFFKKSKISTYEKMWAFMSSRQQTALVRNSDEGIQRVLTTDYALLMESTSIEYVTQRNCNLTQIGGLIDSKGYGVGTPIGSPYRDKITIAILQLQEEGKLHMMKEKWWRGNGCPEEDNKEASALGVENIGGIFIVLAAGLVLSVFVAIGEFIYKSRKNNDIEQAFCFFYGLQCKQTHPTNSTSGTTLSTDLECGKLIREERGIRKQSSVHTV

Homo sapiens [7] = organism: Homo sapiens; assay: Toxicity in human assessed as hazy vision; format: organism-based; settings: in vivo
Meriones unguiculatus [8] = organism: Meriones unguiculatus; assay: Neuroprotective activity against middle cerebral artery occlusion-induced focal cerebral ischemia in Mongolian gerbils assessed as reduction in infarct volume in hemesphere; format: functional; parameters: scale not given: the % may be the effect or the level left
[9] = target: Glutamate receptor ionotropic, kainate 3 (Homo sapiens, UniProt Q13003); assay: Binding affinity to GluR7
Glutamate receptor ionotropic, kainate 3, sequence (Q13003 whole entry): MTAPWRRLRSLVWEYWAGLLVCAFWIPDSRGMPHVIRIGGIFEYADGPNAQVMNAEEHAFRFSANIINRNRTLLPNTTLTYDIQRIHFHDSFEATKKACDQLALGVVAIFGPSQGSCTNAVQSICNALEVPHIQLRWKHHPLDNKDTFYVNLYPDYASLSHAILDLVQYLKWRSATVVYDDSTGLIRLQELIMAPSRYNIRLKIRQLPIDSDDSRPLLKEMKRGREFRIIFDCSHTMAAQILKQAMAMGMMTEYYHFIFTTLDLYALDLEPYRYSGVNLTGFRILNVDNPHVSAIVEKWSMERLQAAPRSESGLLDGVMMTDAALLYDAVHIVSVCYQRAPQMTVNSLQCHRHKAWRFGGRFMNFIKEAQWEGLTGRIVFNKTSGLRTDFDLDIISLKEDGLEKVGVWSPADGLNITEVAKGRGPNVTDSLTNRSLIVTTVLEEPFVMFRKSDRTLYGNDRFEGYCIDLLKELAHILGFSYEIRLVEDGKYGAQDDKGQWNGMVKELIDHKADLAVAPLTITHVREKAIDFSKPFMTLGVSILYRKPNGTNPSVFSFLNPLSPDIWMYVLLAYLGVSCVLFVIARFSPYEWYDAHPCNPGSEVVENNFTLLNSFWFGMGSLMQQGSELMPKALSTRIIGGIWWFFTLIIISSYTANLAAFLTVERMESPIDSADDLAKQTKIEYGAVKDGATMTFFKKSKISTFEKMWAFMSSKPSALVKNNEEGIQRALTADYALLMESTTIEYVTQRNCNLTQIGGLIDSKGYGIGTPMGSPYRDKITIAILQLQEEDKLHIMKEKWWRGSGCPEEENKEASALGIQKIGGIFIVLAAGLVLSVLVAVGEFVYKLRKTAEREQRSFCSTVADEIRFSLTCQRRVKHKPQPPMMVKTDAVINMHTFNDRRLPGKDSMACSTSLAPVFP

Homo sapiens [10] = organism: Homo sapiens; assay: Toxicity in human assessed as occurance of systemic allodynia; format: organism-based; settings: in vivo
Meriones unguiculatus [11] = organism: Meriones unguiculatus; assay: Neuroprotective activity against middle cerebral artery occlusion-induced focal cerebral ischemia in Mongolian gerbils assessed as reduction in infarct volume in cortex; format: functional; parameters: scale not given: the % may be the effect or the level left
Mus musculus [12] = assay: Anticonvulsant activity in ip dosed mouse assessed as inhibition of MES-induced tonic seizures; format: functional
[13] = target: T1, Glutamate receptor ionotropic, kainate 2; assay: Binding affinity to GluR6
Felis catus [14] = organism: Felis catus; assay: Neuroprotective activity against middle cerebral artery occlusion-induced focal cerebral ischemia in cat assessed as reduction in infarct volume in hemesphere; format: functional; parameters: scale not given: the % may be the effect or the level left
Homo sapiens [15] = organism: Homo sapiens; assay: Toxicity in human assessed as sedation; format: organism-based; settings: in vivo
Felis catus [16] = organism: Felis catus; assay: Neuroprotective activity against middle cerebral artery occlusion-induced focal cerebral ischemia in cat assessed as reduction in infarct volume in cortex; format: functional; parameters: scale not given: the % may be the effect or the level left
[17] = Antagonist activity at AMPA receptor in rat cortical membrane assessed as inhibition of AMPA-induced membrane current; format: functional, cell membranes
Mus musculus [18] = assay: Anticonvulsant activity in ip dosed DBA2 mouse assessed as inhibition of sound-induced clonic seizures; format: functional
Rattus norvegicus [19] = organism: Rattus norvegicus; assay: Selectivity ratio IC50 for rat AMPA receptor to IC50 rat kainate receptor
Rattus norvegicus [20] = assay: Neuroprotective effect against middle cerebral artery occlusion-induced focal cerebral ischemia in iv dosed spontaneously hypertensive rat; format: functional
Mus musculus [21] = assay: Anticonvulsant activity in po dosed mouse assessed as inhibition of MES-induced tonic seizures; format: functional
Method in brief: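 Mice were dosed orally 2 h before maximal electroshock. The read-out was protection from tonic convulsions, and an ED50 was derived.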

[22] = Displacement of [3H]AMPA from AMPA receptor in rat cortical membrane in presence of cyclothiazide; format: cell membranes

Structure (SMILES): O=C(O)[C@@H]1C[C@H]2C[C@@H](CCc3nn[nH]n3)CC[C@H]2CN1 [TEZAMPANEL ANHYDROUS]
- inhibition [5]: < 20%
- IC50 [1]: 1.3 µM
- Ki [1]: 0.68 µM
- Kb [6]: 0.2 µM
- Activity (Homo sapiens [7]): 20%
- IC50 [3]: 28.1 µM
- Activity (Meriones unguiculatus [8]): 25%
- Ki [9]: > 100 µM
- Activity (Homo sapiens [10]): <= 58%
- Activity (Meriones unguiculatus [11]): 31%
- ED50 (Mus musculus [12]): 2.9 mg/kg
- Ki [13]: > 100 µM
- Activity (Felis catus [14]): 18%
- Activity (Homo sapiens [15]): 15%
- Activity (Felis catus [16]): 19%

Structure (SMILES): Oc1nc2ccc(-n3ccnc3)cc2nc1O
- Ki [1]: 1.6 µM

Structure (SMILES): Oc1nc2ccccc2nc1O
- Ki [1]: > 100 µM

Structure (SMILES): O=P(O)(O)CNCc1cc(Br)cc2nc(O)c(O)nc12
- IC50 [1]: 2.4 µM

Structure (SMILES): CN(C)CCOc1ccccc1-c1nc(-c2ccccc2)no1 [IRAMPANEL]
- IC50 [17]: 8.5 µM
- ED50 (Mus musculus [18]): 23.4 mg/kg

Structure (SMILES): CCC1(C)CC(=O)NC(=O)C1 [BEMEGRIDE]
- ED50 (Mus musculus [21]): 23.9 mg/kg

Structure (SMILES): C1CCc2nnnn2CC1 [PENTYLENETETRAZOL]
- ED50 (Mus musculus [21]): 16.8 mg/kg

Structure (SMILES): CS(=O)(=O)Nn1c(=O)[nH]c2cc(Cl)ccc2c1=O
- ED50 (Mus musculus [12]): 40 mg/kg

Further lines, with some results ahead:

- IC50 [1]: 0.5 µM
- IC50 (Glutamate NMDA receptor [2]): 40 µM
- IC50 [3]: 2 µM
- IC50 (Glutamate NMDA receptor [4]): 9.5 µM
Structure (SMILES): O=c1[nH]c2cc([N+](=O)[O-])c([N+](=O)[O-])cc2[nH]c1=O [DNQX]

- Ki [1]: 0.084 µM
- Ki (Glutamate NMDA receptor [2]): > 100 µM
- Ki [3]: 2.2 µM
Structure (SMILES): O=c1[nH]c2cc(-n3ccnc3)c([N+](=O)[O-])cc2[nH]c1=O [YM-90K]

- IC50 [1]: 0.3 µM
- IC50 [3]: 1.5 µM
- IC50 (Glutamate NMDA receptor [4]): 14 µM
Structure (SMILES): N#Cc1cc2c(cc1[N+](=O)[O-])=NC(=O)C(=O)N=2

- IC50 [1]: 0.15 µM
- IC50 (Glutamate NMDA receptor [2]): > 90 µM
- IC50 [3]: 4.8 µM
- IC50 (Glutamate NMDA receptor [4]): > 100 µM
- Ratio IC50 (Rattus norvegicus [19]): > 30
Structure (SMILES): NS(=O)(=O)c1cccc2c1c([N+](=O)[O-])cc1nc(O)c(O)nc12 [NBQX]
- ED50 (Mus musculus [18]): 27.8 mg/kg
- Activity (Rattus norvegicus [20]): 30%

- IC50 [3]: 81 µM
- IC50 [22]: 0.15 µM
Structure (SMILES): CN(C)S(=O)(=O)c1cc2c(N=O)c(O)[nH]c2c2c1CCCC2
- ED50 (Mus musculus [12]): 30 mg/kg
